Test results from ChEMBL document CHEMBL1177810, “Acid-catalyzed synthesis of 10-substituted triazolyl artemisinins and their growth inhibitory activity against various cancer cells” (2010).

Key:
DLD-1 = assay: Cytotoxicity against human DLD1 cells after 72 hrs by MTT assay; assay type: functional; details: DLD-1, 72 h
Procedure, shortened: (§1)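 Cells seeded at 5×10^3 per well in DMEM with 10% FBS, preincubated 4 h, then exposed to serial dilutions for 72 h. MTT at 1 mg/mL added for 4 h at 37 °C, formazan dissolved in DMSO, absorbance read at 570 nm. Triplicate assays; GI50 from non-linear regression of sigmoidal dose-response curves.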

[1] = Cytotoxicity against human U87 cells after 72 hrs by MTT assay; assay type: functional, U-87MG ATCC; details: U-87 MG; procedure, shortened: as §1
HeLa = assay: Cytotoxicity against human HeLa cells after 72 hrs by MTT assay; assay type: functional; procedure, shortened: as §1
SiHa = assay: Cytotoxicity against human SiHa cells after 72 hrs by MTT assay; assay type: functional; procedure, shortened: as §1
[2] = Cytotoxicity against human A172 cells after 72 hrs by MTT assay; assay type: functional; details: A 172, 72 h; procedure, shortened: as §1
B16 = assay: Cytotoxicity against mouse B16 cells after 72 hrs by MTT assay; assay type: functional; details: B16, 72 h; procedure, shortened: as §1

SMILES	GI50 (DLD-1) [nM]	GI50 [1] [nM]	GI50 (HeLa) [nM]	GI50 (SiHa) [nM]	GI50 [2] [nM]	GI50 (B16) [nM]
C[C@H]1[C@H](n2nncc2-c2ccc(F)cc2)O[C@@H]2O[C@]3(C)CC[C@H]4[C@H](C)CC[C@@H]1[C@@]24OO3	310	90	60	80	80	770
C[C@H]1[C@H](n2cc(-c3ccc(F)cc3)nn2)O[C@@H]2O[C@]3(C)CC[C@H]4[C@H](C)CC[C@@H]1[C@@]24OO3	480	160	50	140	130	110
C[C@H]1[C@H](n2cc(-c3ccccc3C(F)(F)F)nn2)O[C@@H]2O[C@]3(C)CC[C@H]4[C@H](C)CC[C@@H]1[C@@]24OO3	2380	290	190	320	290	340
CCCCCc1ccc(-c2cn([C@H]3O[C@@H]4O[C@]5(C)CC[C@H]6[C@H](C)CC[C@@H]([C@@H]3C)[C@@]46OO5)nn2)cc1	840	270	240	440	260	340
C[C@@H]1[C@@H](n2cc(-c3cccc(Cl)c3)nn2)O[C@@H]2O[C@]3(C)CC[C@H]4[C@H](C)CC[C@@H]1[C@@]24OO3	1170	350	210	410	330	280
C[C@H]1[C@H](n2nncc2-c2cccc(Cl)c2)O[C@@H]2O[C@]3(C)CC[C@H]4[C@H](C)CC[C@@H]1[C@@]24OO3	40	100	60	160	130	100
COc1ccc(-c2cnnn2[C@@H]2O[C@@H]3O[C@]4(C)CC[C@H]5[C@H](C)CC[C@@H]([C@H]2C)[C@@]35OO4)cc1	880	230	90	240	210	290
C[C@@H]1[C@@H](n2cc(-c3ccccc3)nn2)O[C@@H]2O[C@]3(C)CC[C@H]4[C@H](C)CC[C@@H]1[C@@]24OO3	280	150	30	140	110	200
C[C@H]1[C@H](n2nncc2-c2ccccc2C(F)(F)F)O[C@@H]2O[C@]3(C)CC[C@H]4[C@H](C)CC[C@@H]1[C@@]24OO3	170	80	70	80	80	80
C[C@H]1[C@H](n2nncc2-c2ccccc2)O[C@@H]2O[C@]3(C)CC[C@H]4[C@H](C)CC[C@@H]1[C@@]24OO3	600	200	40	140	150	220
C[C@H]1[C@H](n2cc(-c3ccccc3)nn2)O[C@@H]2O[C@]3(C)CC[C@H]4[C@H](C)CC[C@@H]1[C@@]24OO3	930	500	580	730	570	780
CCCCCc1ccc(-c2cnnn2[C@@H]2O[C@@H]3O[C@]4(C)CC[C@H]5[C@H](C)CC[C@@H]([C@H]2C)[C@@]35OO4)cc1	220	90	40	100		80
Cc1ccc(-c2cn([C@@H]3O[C@@H]4O[C@]5(C)CC[C@H]6[C@H](C)CC[C@@H]([C@H]3C)[C@@]46OO5)nn2)cc1	400	280	110	120	90	120
CCCCCc1ccc(-c2cn([C@@H]3O[C@@H]4O[C@]5(C)CC[C@H]6[C@H](C)CC[C@@H]([C@H]3C)[C@@]46OO5)nn2)cc1	140	70	90	80	70	70
COc1ccc(-c2cn([C@H]3O[C@@H]4O[C@]5(C)CC[C@H]6[C@H](C)CC[C@@H]([C@@H]3C)[C@@]46OO5)nn2)cc1	220	70	100	70	70	100
C[C@@H]1[C@@H](n2cc(-c3cc(F)cc(F)c3)nn2)O[C@@H]2O[C@]3(C)CC[C@H]4[C@H](C)CC[C@@H]1[C@@]24OO3	1280	450	240	460	540	700
C[C@@H]1[C@@H](n2cc(-c3ccc(F)cc3)nn2)O[C@@H]2O[C@]3(C)CC[C@H]4[C@H](C)CC[C@@H]1[C@@]24OO3	2150	630	410	960	560	840
C[C@H]1[C@H](n2nncc2-c2cc(F)cc(F)c2)O[C@@H]2O[C@]3(C)CC[C@H]4[C@H](C)CC[C@@H]1[C@@]24OO3	170	170	80	70	100	100
C[C@H]1[C@H](n2cc(-c3cc(F)cc(F)c3)nn2)O[C@@H]2O[C@]3(C)CC[C@H]4[C@H](C)CC[C@@H]1[C@@]24OO3	300	130	50	120	140	130
C[C@H]1[C@H](n2cc(-c3cccc(Cl)c3)nn2)O[C@@H]2O[C@]3(C)CC[C@H]4[C@H](C)CC[C@@H]1[C@@]24OO3	290	250	90	240	310	210
Cc1ccc(-c2cn([C@H]3O[C@@H]4O[C@]5(C)CC[C@H]6[C@H](C)CC[C@@H]([C@@H]3C)[C@@]46OO5)nn2)cc1	160	1340	730	1580	1740	700
Cc1ccc(-c2cnnn2[C@@H]2O[C@@H]3O[C@]4(C)CC[C@H]5[C@H](C)CC[C@@H]([C@H]2C)[C@@]35OO4)cc1	290	110	40	190	100	110
C[C@@H]1[C@@H](n2cc(-c3ccccc3C(F)(F)F)nn2)O[C@@H]2O[C@]3(C)CC[C@H]4[C@H](C)CC[C@@H]1[C@@]24OO3	1070	530	350	620	400	480
COc1ccc(-c2cn([C@@H]3O[C@@H]4O[C@]5(C)CC[C@H]6[C@H](C)CC[C@@H]([C@H]3C)[C@@]46OO5)nn2)cc1	490	390	130	360	300	130
CC(=O)O[C@H]1C(=O)[C@@]2(C)[C@H]([C@H](OC(=O)c3ccccc3)[C@]3(O)C[C@H](OC(=O)[C@H](O)[C@@H](NC(=O)c4ccccc4)c4ccccc4)C(C)=C1C3(C)C)[C@]1(OC(C)=O)CO[C@@H]1C[C@@H]2O [PACLITAXEL]	10	20	20	30	10	10
